In experiment [1] the target is Glutamate receptor ionotropic, kainate. Kind of experiment: Antagonism at Ionotropic glutamate receptor kainate by inhibition of depolarizations induced by 10 uM kainic acid in rat cortical slice preparation. It is filed as functional.
Experiment [2] deals with Glutamate NMDA receptor. Kind of experiment: Affinity of [3H]-CGS- 19755 radioligand to rat N-methyl-D-aspartate (NMDA) receptor. It is filed as protein-complex assay.
Experiment [3] deals with T1, Glutamate receptor ionotropic, AMPA (Rattus norvegicus, UniProt P19490+P19491+P19492+P19493). Kind of experiment: (§1) Binding affinity against Ionotropic glutamate receptor AMPA using [3H]AMPA 19755 radioligand. It is filed as protein-complex assay.
The target of experiment [4] is Glutamate NMDA receptor. Kind of experiment: Antagonism at NMDA receptor by inhibition of depolarizations induced by 40 uM NMDA in rat cortical slice preparation. It is filed as functional.
Experiment [5] has as its target T1, Glutamate receptor ionotropic, AMPA. In words: Antagonism at AMPA receptor by inhibition of depolarizations induced by 40 uM AMPA in rat cortical slice preparation. It is filed as functional.
For experiment [6] the target is unchanged. In words: Compound was tested for Ionotropic glutamate receptor AMPA antagonistic activity by measuring its ability to inhibit depolarizations induced by 40 uM AMPA in rat cortical slice preparation. It is filed as functional.
For experiment [7], the target named is Glutamate NMDA receptor. In words: Compound was tested for NMDA receptor antagonistic activity by measuring its ability to inhibit depolarizations induced by 40 uM NMDA in rat cortical slice preparation. It is filed as functional.
Experiment [8] addresses Glutamate receptor ionotropic, kainate. Kind of experiment: Binding affinity against Ionotropic glutamate receptor kainate using [3H]-Kainic acid 19755 radioligand. It is filed as protein-complex assay. In a few lines:
(§2)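 Displacement of radioligand binding in rat cortical tissue: [3H]AMPA for AMPA sites, [3H]kainic acid for kainate sites. Assays run in triplicate unless otherwise indicated; some IC50 values come from a single assay.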

The test system of experiment [9] is Mus musculus. Kind of experiment: (§3) Effective dose to produce neurological impairments in mice using the horizontal screen assay, administered intraperitoneally. Conditions: ip. It is filed as functional. In a few lines: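 Mice dosed ip 30 min beforehand are placed on a horizontal screen, which is then turned upside down. Unimpaired mice climb back to the top within 2 min.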

For experiment [10], the system named is Mus musculus. In words: Effective dose to block maximal electroshock-induced convulsions in mice, administered intraperitoneally. It is filed as functional. To be noted: ip.
Experiment [11] deals with Mus musculus. In words: Effective dose to block ATPA-induced muscle rigidity in mice at a dose of 30 mg/kg administered intraperitoneally. To be noted: ip.
The test system of experiment [12] is Mus musculus. Described as §3. It is filed as functional. To be noted: ip. A digest of the protocol:
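Mice dosed intraperitoneally 30 min before testing were placed on a horizontal screen, which was then turned upside down. Unimpaired mice climb back to the top within 2 min; failure indicates neurological impairment. This was done before MES testing.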
The source holds these as a separate data set.

For experiment [13], the target named is Glutamate receptor ionotropic, kainate. In words: Compound was tested for Ionotropic glutamate receptor kainate antagonistic activity by measuring its ability to inhibit depolarizations induced by 10 uM kainic acid in rat cortical slice preparation. It is filed as functional.
Experiment [14] addresses T2, Glutamate receptor ionotropic, AMPA (Rattus norvegicus) (UniProt P19491+P19492+P19493+P19490). The description is as §1. Conditions: concentration not given here. It is filed as protein-complex assay. A digest of the protocol: as §2
Experiment [15] deals with T2, Glutamate receptor ionotropic, AMPA (Rattus norvegicus). Kind of experiment: Compound was tested for AMPA receptor antagonistic activity by measuring its ability to inhibit depolarizations induced by 40 uM AMPA in rat cortical slice preparation at 100 uM. It is filed as functional.

Structures are written as SMILES.

`O=C(O)[C@@H]1C[C@H]2C[C@H](CCP(=O)(O)O)CC[C@H]2CN1`: the IC50 (commonly the concentration that inhibits the measured activity by half) in experiment [1] was over 100 µM; at Glutamate NMDA receptor [2], over 10 µM; in experiment [3], over 10 µM; against Glutamate NMDA receptor [4], over 100 µM; in experiment [5], over 100 µM.

As to `CCOC(=O)[C@@H]1C[C@H]2C[C@@H](CCP(=O)(OCC)OCC)CC[C@H]2CN1C(=O)OC`, the IC50 (in experiment [1]; on Glutamate NMDA receptor [2]; in experiment [3]; on Glutamate NMDA receptor [4]; in experiment [5]) was over 100 µM in each case.

Turning to `O=C(O)[C@@H]1C[C@H]2C[C@H](CSc3nn[nH]n3)CC[C@H]2CN1` (stereo in doubt; (+/-)28), the IC50 is 47.9 µM at Glutamate NMDA receptor [2]; 4.9 µM in [3]; 6.1 µM in [6]; over 100 µM on Glutamate NMDA receptor [7]; 37.3 µM in experiment [8].

For the compound `CCOC(=O)[C@@H]1C[C@H]2C[C@@H](CCc3cc(OC)no3)CC[C@H]2CN1C(=O)OC`, the IC50 on Glutamate NMDA receptor [2] and on Glutamate NMDA receptor [4] was over 100 µM throughout.

Turning to `O=C(O)[C@@H]1C[C@H]2C[C@H](CCc3cc(O)no3)CC[C@H]2CN1`, the IC50 (at Glutamate NMDA receptor [2]; in [3]; in experiment [8]) was over 100 µM each time. Further, the median effective dose (ED50) (in general, the midpoint of the dose-response relation) was over 100 mg/kg with Mus musculus [9], 31.1 mg/kg in the experiment on Mus musculus [10] and 8.8 mg/kg in the experiment with Mus musculus [11].

As for `O=C(O)[C@@H]1C[C@H]2C[C@@H](CS(=O)(=O)c3nnc[nH]3)CC[C@H]2CN1` (stereo in doubt; (-)36), the figures for the IC50 (on Glutamate NMDA receptor [2]; in [3]; in experiment [8]) were over 100 µM, 0.6 µM and over 100 µM, respectively.

In the case of `O=C(O)[C@@H]1C[C@H]2C[C@@H](CCCc3nnn[nH]3)CC[C@H]2CN1`, the ED50 in the experiment with Mus musculus [10], in the experiment with Mus musculus [12] and with Mus musculus [11] was over 100 mg/kg in each case.

As for `CCOC(=O)[C@@H]1C[C@H]2C[C@@H](CCC(=O)NS(C)(=O)=O)CC[C@H]2CN1C(=O)OC`, the IC50 (in [1]; at Glutamate NMDA receptor [2]; in experiment [3]; on Glutamate NMDA receptor [4]; in experiment [5]; in [8]) was over 100 µM each time.

With `O=C(O)[C@@H]1C[C@H]2C[C@@H](CSc3nn[nH]n3)CC[C@H]2CN1` (racemic), the IC50 at Glutamate NMDA receptor [2] is 29.4 µM; in experiment [3] it was 0.9 µM; in experiment [6], 19.8 µM; on Glutamate NMDA receptor [7], over 100 µM; in experiment [8], 30.1 µM.

`O=C(O)[C@@H]1C[C@H]2C[C@H](CSc3nn[nH]n3)CC[C@H]2CN1` (stereo in doubt; (-)28): the IC50 at Glutamate NMDA receptor [2] is 29.8 µM; in experiment [3], 70.5 µM; in experiment [6] it was over 100 µM; in experiment [13], over 100 µM; on Glutamate NMDA receptor [7] it was 62.2 µM; in experiment [8], over 100 µM.

Consider `O=C(O)[C@H]1C[C@@H]2C[C@@H](CSc3nn[nH]n3)CC[C@@H]2CN1`, for which the IC50 at Glutamate NMDA receptor [2] is over 100 µM; in experiment [3], 17.8 µM; in experiment [6], 9 µM; in [13] it was 29.1 µM; against Glutamate NMDA receptor [7], over 100 µM; in [8] it was 27.9 µM.

Regarding `O=C(O)[C@@H]1C[C@H]2C[C@@H](CCc3nn[nH]n3)CC[C@H]2CN1` [TEZAMPANEL ANHYDROUS], the IC50 at Glutamate NMDA receptor [2] worked out at 12.1 µM; in [3], 14 µM; in [5] it was 1.8 µM; in [8] it was 28.1 µM.

Regarding `O=C(O)[C@H]1C[C@@H]2C[C@H](CSc3nn[nH]n3)CC[C@@H]2CN1`, the half-inhibitory concentration (IC50) is over 10 µM on Glutamate NMDA receptor [2]; 22.1 µM in experiment [3]; 19.8 µM in experiment [6]; over 31.6 µM in experiment [13]; over 100 µM on Glutamate NMDA receptor [7]; over 100 µM in experiment [8].

Take `O=C(CC[C@H]1CC[C@H]2CN[C@H](C(=O)O)C[C@H]2C1)Nc1nn[nH]n1`: the IC50 is 71 µM in experiment [1]; over 100 µM on Glutamate NMDA receptor [2]; 72.6 µM in experiment [3]; 84 µM at Glutamate NMDA receptor [4]; 19 µM in [5]; over 100 µM in [8].

Turning to `O=C(O)[C@H]1C[C@@H]2C[C@H](CS(=O)(=O)c3nc[nH]n3)CC[C@@H]2CN1`, the IC50 on Glutamate NMDA receptor [2] is 60.9 µM; in experiment [3] it was 23.6 µM; in [8], over 100 µM.

As to `O=C(O)[C@@H]1C[C@H]2C[C@@H](CSc3nc[nH]n3)CC[C@H]2CN1`, the IC50 at Glutamate NMDA receptor [2] is over 10 µM; in experiment [3], over 10 µM; in experiment [6] it was 68.8 µM; in [13] it was over 100 µM; against Glutamate NMDA receptor [7] it was over 100 µM; in experiment [8], over 10 µM.

Take `CCOC(=O)[C@@H]1C[C@H]2C[C@@H](CCC(=O)NS(=O)(=O)c3ccccc3)CC[C@H]2CN1C(=O)OC`: the IC50 (in [1]; on Glutamate NMDA receptor [2]; in experiment [3]; against Glutamate NMDA receptor [4]; in experiment [5]; in experiment [8]) was over 100 µM throughout.

For the compound `O=C(O)[C@@H]1C[C@H]2C[C@@H](Cn3nnc(S)n3)CC[C@H]2CN1` (racemic), the IC50 was over 100 µM in experiment [1], over 10 µM on Glutamate NMDA receptor [2], over 100 µM against Glutamate NMDA receptor [4] and over 100 µM in [8]. Further, the inhibition (commonly how much of the control response was suppressed) amounted to 57.9% in experiment [14] and 55% in [15].

Regarding `O=C(O)[C@@H]1C[C@H]2C[C@@H](CCS(=O)(=O)O)CC[C@H]2CN1`, the 50% inhibitory concentration (IC50) in [1] is 100 µM; at Glutamate NMDA receptor [2], 61.8 µM; in experiment [3] it was 11.6 µM; against Glutamate NMDA receptor [4], over 100 µM; in [5], 31.4 µM; in experiment [8], over 100 µM.

Take `O=C(O)[C@@H]1C[C@H]2C[C@@H](CS(=O)(=O)c3nnc[nH]3)CC[C@H]2CN1` (stereo in doubt; 36): the IC50 in experiment [1] was 10 µM; in [3], 1.7 µM; against Glutamate NMDA receptor [4] it was over 100 µM; in [5] it was 2.16 µM. The ED50 is 9.5 mg/kg in the experiment with Mus musculus [10] and 25.2 mg/kg with Mus musculus [12].

Turning to `O=C(O)[C@@H]1C[C@H]2C[C@H](CCc3nnn[nH]3)CC[C@H]2CN1` (stereo in doubt; (+)49), the IC50 came out at 28.9 µM in experiment [1], 31.5 µM in experiment [3], 21.9 µM in [5] and 87 µM in experiment [8].

As for `O=C(O)[C@@H]1C[C@H]2C[C@@H](CCc3nn[nH]n3)CC[C@H]2CN1` (racemic) [TEZAMPANEL ANHYDROUS], the ED50 is 9 mg/kg in the experiment with Mus musculus [10], 19.6 mg/kg with Mus musculus [12] and 3.6 mg/kg in the experiment on Mus musculus [11].

For `O=C(O)[C@H]1C[C@@H]2C[C@H](CCc3nnn[nH]3)CC[C@@H]2CN1`, the IC50 in experiment [1], in [3], in experiment [5] and in experiment [8] was over 100 µM throughout.

As for `O=C(O)CC[C@@H]1CC[C@H]2CN[C@H](C(=O)O)C[C@H]2C1`, the IC50 (in [1]; at Glutamate NMDA receptor [2]; in experiment [3]; on Glutamate NMDA receptor [4]; in experiment [5]; in experiment [8]) was over 100 µM in each case.

Regarding `O=C(O)[C@@H]1C[C@H]2C[C@H](CCS(=O)(=O)O)CC[C@H]2CN1`, the IC50 (in experiment [1]; at Glutamate NMDA receptor [2]; in experiment [3]; on Glutamate NMDA receptor [4]; in [5]; in experiment [8]) was over 100 µM in each case.

Take `O=C(O)[C@@H]1C[C@H]2C[C@@H](CNc3nn[nH]n3)CC[C@H]2CN1` (racemic): the IC50 (in experiment [1]; on Glutamate NMDA receptor [2]; in experiment [3]; against Glutamate NMDA receptor [4]; in [5]; in experiment [8]) was over 100 µM throughout.

In turn, `O=C(O)[C@@H]1C[C@H]2C[C@H](CCc3nnn[nH]3)CC[C@H]2CN1` (stereo in doubt; (-)49) registered an IC50 at Glutamate NMDA receptor [2] of 76.9 µM.

As for `O=C(O)[C@@H]1C[C@H]2C[C@@H](CSc3nn[nH]n3)CC[C@H]2CN1`, the IC50 on Glutamate NMDA receptor [2] was 18.1 µM; in experiment [3], 0.6 µM; in [6] it was 1.4 µM; in experiment [13] it was over 31.6 µM; on Glutamate NMDA receptor [7] it was 22.9 µM; in [8], 15.7 µM. Moreover, the ED50 was 20.1 mg/kg in the experiment with Mus musculus [9], 8.5 mg/kg in the experiment on Mus musculus [10] and 8.1 mg/kg in the experiment with Mus musculus [11].

These data come from ChEMBL document CHEMBL1129329, “Structure-activity studies of 6-substituted decahydroisoquinoline-3-carboxylic acid AMPA receptor antagonists. 2. Effects of distal acid bioisosteric substitution, absolute stereochemical preferences, and in vivo activity” (J Med Chem, 1996).
